For eleven compounds, IC50 results are on record in ChEMBL document CHEMBL1147254, “New bioactive polyphenols from Theobroma grandiflorum ("cupuaçu")” (J Nat Prod, 2003).

The subject of assay [1] is Radical scavenging activity. Kind of assay: Antioxidant activity assessed as DPPH radical scavenging activity after 30 mins. Format: functional. The gist of the method:
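Test samples in DMSO were mixed with a 300 µM ethanolic DPPH solution and incubated at 37 °C.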

The subject of assay [2] is HCT-116. The assay is described as follows: Cytotoxicity against human HCT116 cells after 72 hrs by MTT assay. In kind it is functional, cell-based. The following applies: HCT-116, 72 h. The method in brief:
(§1)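 About 30 000 cells per well were seeded in 96-well plates, and the medium was replaced once cultures reached 40% confluence.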

In assay [3] the test system is SW480. Kind of assay: Cytotoxicity against human SW480 cells after 72 hrs by MTT assay. Format: functional, cell-based. Conditions: SW480, 72 h. The method in brief: as §1

pIC50: −log10 of the molar value.

Take `O=C(O)[C@H]1O[C@@H](Oc2c(O)cc(O)c3c(=O)cc(-c4ccc(O)cc4)oc23)[C@H](O)[C@@H](O)[C@@H]1O`: the pIC50 in assay [1] is 4.17.

Regarding `COC(=O)[C@H]1O[C@@H](Oc2c(O)cc(O)c3c(=O)cc(-c4ccc(O)cc4)oc23)[C@H](O)[C@@H](O)[C@@H]1O`, the negative-log IC50 (pIC50) in assay [1] was 4.16.

With `COC(=O)[C@H]1O[C@@H](Oc2c(-c3ccc(O)c(O)c3)oc3cc(O)cc(O)c3c2=O)[C@H](O)[C@@H](O)[C@@H]1O`, in assay [1], the pIC50 was 4.38.

Regarding `O=C(O)[C@H]1O[C@@H](Oc2c(O)cc(O)c3c(=O)cc(-c4ccc(O)c(O)c4)oc23)[C@H](O)[C@@H](O)[C@@H]1O`, in assay [1], the pIC50 was 4.24.

Turning to `Oc1cc(O)c2c(c1)O[C@H](c1ccc(O)c(O)c1)[C@H](O)C2` [(-)-EPICATECHIN], in assay [1], the pIC50 was 4.31.

Regarding `Oc1cc(O)c2c(c1)O[C@H](c1ccc(O)c(O)c1)[C@@H](O)C2` [CIANIDANOL], the pIC50 in assay [1] is 4.31.

For `O=c1c(O)c(-c2ccc(O)cc2)oc2cc(O)cc(O)c12` [KAEMPFEROL], the pIC50 in assay [1] is 4.05.

With `O=C(O)[C@H]1O[C@@H](Oc2c(-c3ccc(O)c(O)c3)oc3cc(O)cc(O)c3c2=O)[C@H](O)[C@@H](O)[C@@H]1O` [QUERCETIN GLUCURONIDE], the pIC50 in assay [1] was 4.35.

In the case of `O=c1c(O)c(-c2ccc(O)c(O)c2)oc2cc(O)cc(O)c12` [QUERCETIN], the pIC50 in assay [1] was 4.40.

In the case of `O=C(O)[C@H]1O[C@@H](Oc2c(O)cc(O)c3c(=O)cc(-c4ccc(O)c(O)c4)oc23)[C@H](O)[C@@H](OS(=O)(=O)O)[C@@H]1O` [THEOGRANDIN II], the pIC50 in assay [2] is 3.84; in assay [3] it was 3.90; in assay [1], 3.92.

Consider `O=C(O)[C@H]1O[C@@H](Oc2c(O)cc(O)c3c(=O)cc(-c4ccc(O)cc4)oc23)[C@H](O)[C@@H](OS(=O)(=O)O)[C@@H]1O` [THEOGRANDIN I], for which the results for the pIC50 in assay [2], in assay [3] and in assay [1] were 3.69, 3.79 and 3.47, respectively.
